Experimental data gathered from unrelated publications.
Lines come from different studies, so protocols differ.
Sample: plasma

The Cmax of `Cc1ccc(C(=O)N(CCCN)[C@@H](c2oc3cc(Cl)ccc3c(=O)c2Cc2ccccc2)C(C)C)cc1` is reported as 803 ng/mL (human; intravenous; 8 mg/m²; single dose, patients, infusion).
`C[C@@]1(c2cc(NC(=O)c3ccc(C#N)cn3)ccc2F)C=CSC(N)=N1` has a Cmax of 6.72 ng/mL (male human; oral; 1 mg; single dose).
`COc1cc(C(=O)NC2CCN(C)CC2)c(F)cc1Nc1ncc(C(F)(F)F)c(Oc2cccc3c2C(=O)N(C)C3)n1` gave a Cmax of 405 nM (human; oral; 25 mg; multiple doses, once daily, steady state, patients).
`C#Cc1cccc(Nc2ncnc3cc(OCCOC)c(OCCOC)cc23)c1` has a Cmax of 1170 nM (human; oral; 50 mg; patients).
The Cmax of `CC(C)(O)c1ccccc1-c1ccc2[nH]c(/C=C/c3ccc(C(F)(F)F)cc3)nc2c1` is reported as 29.6 ng/mL (male human; oral; 5 mg; single dose, fasted, healthy volunteers).
The Cmax of `CCCCC[C@H](O)CC[C@@H]1[C@H]2Cc3cccc(OCC(=O)O)c3C[C@H]2C[C@H]1O` is reported as 0.43 ng/mL (human; inhaled; 18 µg; single dose, healthy volunteers).
`Cn1cc(-c2ccc(S(=O)(=O)[C@@H]3C[C@@H](C(=O)NC4(C#N)CC4)N(C(=O)C4(C(F)(F)F)CC4)C3)c(C(F)(F)F)c2)cn1` gave a Cmax of 1070 ng/mL (human; oral; 300 mg; single dose, fasted, healthy volunteers).
The Cmax of `Oc1cc(O)c2c(c1)O[C@@H](c1ccc(O)c(O)c1)[C@@H](O)C2` is reported as 0.4 ng/mL (human; oral; 10 mg; single dose).
For `CO[C@@H]1[C@H](OC(=O)N2CC(CCN3CCOCC3)C2)CC[C@]2(CO2)[C@H]1[C@@]1(C)O[C@@H]1CC=C(C)C`, the Cmax was 16.1 ng/mL (human; subcutaneous; 3.6 mg; single dose, healthy volunteers).
`CCc1nc2c(C)cc(N3CCN(CC(=O)N4CC(O)C4)CC3)cn2c1N(C)c1nc(-c2ccc(F)cc2)c(C#N)s1` has a Cmax of 1400 ng/mL (human; oral; 150 mg; single dose, fed, healthy volunteers).
For `CC(C)(Sc1ccncc1-c1ccc(C#N)c2ccccc12)C(=O)O`, the Cmax was 72.9 ng/mL (male human; oral; 5 mg; single dose, fasted, healthy volunteers).
For `CC(C)n1cc(C#N)c2cc(-n3cc(C(=O)O)cn3)ccc21`, the Cmax was 3520 ng/mL (human; oral; 100 mg; single dose, fasted, healthy volunteers).
`N#CN1C[C@H](n2nc(-c3ccc(Oc4ccc(Cl)cn4)cc3)c(C(N)=O)c2N)CCC12CC2` gave a Cmax of 1020 ng/mL (human; oral; 600 mg; fed).
`COCCOc1cnc2ccn([C@H](C)c3nnc4c(F)cc(-c5cnn(C)c5)cn34)c(=O)c2c1` gave a Cmax of 4140 ng/mL (human; oral; 300 mg; multiple doses, once daily, patients).
`Nc1cc(C(F)(F)F)c(-c2cc(N3CCOCC3)nc(N3CCOCC3)n2)cn1` has a Cmax of 289 ng/mL (human; oral; 25 mg/day; patients).
For `O=C(O)C[C@H](O)C[C@H](O)/C=C/c1c(C2CC2)nc2ccccc2c1-c1ccc(F)cc1`, the Cmax was 36.4 ng/mL (human; oral; 2 mg; single dose, fasted, healthy volunteers, tablet).
The Cmax of `FC(F)(F)c1ccc(CNc2ccc(Cc3c[nH]c4ncc(Cl)cc34)cn2)cn1` is reported as 4220 ng/mL (human; oral; 600 mg; single dose, fasted, healthy volunteers).
`CO[C@H]1CC[C@H](N2C(=O)CNc3ncc(-c4ccc(C(C)(C)O)nc4)nc32)CC1` gave a Cmax of 50.8 ng/mL (human; oral; 7.5 mg; multiple doses, patients).
For `CCn1c(=O)c(-c2cc(NC(=O)Nc3ccccc3)c(F)cc2Br)cc2cnc(NC)cc21`, the Cmax was 339 ng/mL (human; oral; 50 mg; single dose, patients).
The Cmax of `O=C(/C=C/c1cccc(S(=O)(=O)Nc2ccccc2)c1)NO` is reported as 76800 ng/mL (human; intravenous; 1800 mg/m²; patients).
